Assay outcomes: PubChem BioAssay, Sanford-Burnham Center for Chemical Genomics
mIAP activ: mouse IAP activation; muIAP, CDP-Star luminescence, 30 min; hits give high values; 1 = vehicle-only enzyme signal, 0 = enzyme-free wells; activation factor at 10 µM; 330,000 tested, 0.24% active; AID 2805;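 active = activation factor of at least 2 at 20 µM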
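System: Mouse IAP enzyme | Also added: CDP-Star substrate | Dosing: Compounds dispensed in DMSO | Schedule: 30 min enzyme-substrate-compound incubation at room temperature | Technique: Chemiluminescence readout | Control set: DMSO-only wells and no-enzyme negative control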
mIAP block: mouse IAP inhibition | purified mouse IAP, CDP-Star luminescence, 30 min | inhibition, % at 10 µM | 330,000 tested, 0.2% active | AID 2806;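 active = inhibition of at least 40% at 10 µM in the primary screen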;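 also: plate controls were DMSO with enzyme for no effect and no enzyme wells for full effect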
hIAP activ: human IAP activation; P09923; purified human IAP, CDP-Star luminescence, 30 min; hits give high values; 1 = vehicle-only enzyme, 0 = enzyme-free background; activation factor at 10 µM; 330,000 tested, 0.16% active; AID 2524;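 active = activation factor of the enzyme at least 2-fold when tested at 20 µM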
Target sequence (P09923 whole entry, looked up): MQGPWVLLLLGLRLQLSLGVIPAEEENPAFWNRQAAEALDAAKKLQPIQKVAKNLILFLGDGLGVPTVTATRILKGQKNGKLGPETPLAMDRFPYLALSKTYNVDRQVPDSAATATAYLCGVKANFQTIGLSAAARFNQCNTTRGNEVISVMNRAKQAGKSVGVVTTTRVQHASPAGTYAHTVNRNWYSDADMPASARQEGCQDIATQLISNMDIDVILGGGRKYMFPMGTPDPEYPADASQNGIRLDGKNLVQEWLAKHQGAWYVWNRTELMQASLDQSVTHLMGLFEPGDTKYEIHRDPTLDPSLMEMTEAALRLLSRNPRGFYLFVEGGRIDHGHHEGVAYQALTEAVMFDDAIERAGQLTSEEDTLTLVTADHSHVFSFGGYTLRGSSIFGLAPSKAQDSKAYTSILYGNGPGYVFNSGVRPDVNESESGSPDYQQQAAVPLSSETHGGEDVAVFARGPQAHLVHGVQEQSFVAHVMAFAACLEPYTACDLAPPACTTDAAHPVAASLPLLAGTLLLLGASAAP
bIAP inh: intestinal alkaline phosphatase (bovine) inhibition; purified bovine IAP, CDP-star luminescence, 30 min; inhibition, % at 20 µM; 190,000 tested, under 10 active; AID 1019;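 active = over 50% inhibition of intestinal alkaline phosphatase at 20 µM in the single-dose screen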
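Assay system: bovine IAP enzyme; medium: DEA buffer 100 mM, pH 9.8, with MgCl2 1.0 mM, ZnCl2 0.02 mM; doses: 20 µM single dose; incubation: enzyme reaction for 30 min at room temperature; detection: CDP-star luminescence signal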
bIAP activator: intestinal alkaline phosphatase (bovine) activation; purified bovine IAP, CDP-star luminescence, 30 min; hits give high values; fold of DMSO-control signal, blank-subtracted; activation factor at 20 µM; 200,000 tested, 0.17% active; AID 1016;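 active = activation factor of 2 or more at 20 µM, a signal rise over negative controls twice the positive control's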
hIAP inh: human IAP inhibition; purified IAP, CDP-Star luminescence, 30 min; P09923; inhibition, % at 10 µM; 330,000 tested, 0.12% active;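 active = inhibition reaching a set limit with compound at 10 µM in the primary screen, cut at about 35% in these data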;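 also: plate controls were DMSO wells with enzyme for no effect and no-enzyme buffer wells for full effect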
The depositor's hits bear a star; i = inactive; x = not tested or not shown. An excerpt weighted towards active compounds, which were near 0.77% of everything screened.

SMILES | mIAP activ | mIAP block | hIAP activ | bIAP inh | bIAP activator | hIAP inh
CC1(C2CC2)NC(=O)N(CC(=O)Nc2ccccc2C#N)C1=O (centres undefined) | 0.96 | 4 | 1.1 | x | x | -8
Cc1ccc(NC(=O)N/C=C/c2ccc(Cl)cc2)cc1 | 2.3* | -131 | 1.2 | x | 0.5 | -24
COc1ccc(OCCNC(=O)Nc2cc(F)c(F)cc2Cl)cc1 | 1.9 | -86 | 1.1 | -5 | 1.1 | -11
Cc1cccc(NC(=S)NC(=O)/C=C/c2ccco2)c1 | 0.83 | 17 | 1.2 | -2 | 1 | -21
Cc1ccc(S(=O)(=O)NNC(=O)C(O)(c2ccccc2)c2ccccc2)cc1 | 0.9 | 10 | 0.93 | 34 | 0.7 | 7
Cc1cc(C(=O)C(=O)O)c(C)n1-c1ccc(Cl)c(Cl)c1 | 1 | -1 | 1.1 | -146 | 2.5* | -8
Cc1nn(C)c(C)c1NC(=O)Nc1ccc(Cl)c(Cl)c1 | 2.1* | -114 | 1.1 | 2 | 1 | -10
CCOC(=O)C1CCN(S(=O)(=O)NC[C@H]2O[C@@H](n3cnc4c(N)ncnc43)[C@H](O)[C@@H]2O)C1 (some centres undefined) | 1.1 | -9 | x | x | x | x
COc1ccc(C2OC[C@H]3O[C@H](O)[C@H](NC(C)=O)[C@@H](O)[C@@H]3O2)cc1 (some centres undefined) | x | x | x | 3 | 1 | x
C[C@H](CO)N1C[C@H](C)[C@@H](CN(C)S(=O)(=O)c2ccc(F)cc2)Oc2ccc(NC(=O)Nc3ccc(C(F)(F)F)cc3)cc2C1=O | 1.3 | -33 | 0.93 | x | x | 7
COc1ccc(C[C@H]2CN3C(=NC[C@@H]3Cc3ccccc3)N2CCNC(=O)CCC2CCCCC2)cc1 | 0.99 | 1 | 0.91 | -105 | 2.1* | 9
Cc1ccc(-n2ncc3c(NNC(=O)c4ccco4)ncnc32)c(C)c1 | 1 | -2 | 3* | -46 | 1.5 | -198
S=C(Nc1ccc(Cl)cc1)NC1CC2CCCC(C1)N2C1CC1 (centres undefined) | 2.6* | -164 | 1.1 | -19 | 1.2 | -12
CC1CCCCN1C(=O)CSc1nnc(Cc2ccccc2)n1C (centres undefined) | 1 | -2 | 0.88 | -108 | 2.1* | 12
Cc1nc2cc(NCc3nc4ccccc4n3Cc3ccccc3)ccc2n1C | 1 | -1 | 1.2 | -53 | 1.5 | -16
Oc1ccc(-c2nc(-c3ccc(O)c(O)c3)cs2)cc1 | 0.68 | 32 | 0.62 | 16 | 0.8 | 38*
C=CCCN(Cc1ccccc1)S(=O)(=O)c1cc(Br)ccc1Br | 0.93 | 7 | 1 | x | x | -2
CC(C)C(NC(=O)c1ccc(C(C)(C)C)cc1)C(=O)N1CCC(C(N)=O)CC1 (centres undefined) | 0.97 | 3 | 0.98 | x | x | 2
COc1ccc(CNC(=S)Nc2ccc(F)c(Cl)c2)cc1OC | 2.6* | -157 | 1.5 | 4 | 1 | -53
Cc1ccccc1OCc1nnc(SCC(=O)Nc2ccc3nc(SCC(=O)Nc4ccccc4)sc3c2)n1C | 0.81 | 19 | 1.2 | -1 | 1 | -20
Cc1ccc(-c2nc(CS(=O)CC(=O)NCCN3CCCCCC3)c(C)o2)cc1 (centres undefined) | 1 | -2 | 1.2 | x | x | -18
C[C@@H](C(=O)Nc1ccc2ccccc2c1)[C@@H]1C[C@@]1(C)[C@@H](NC(=O)c1ccccc1)c1ccccc1 | 2.3* | -132 | 0.92 | 11 | 0.9 | 8
COc1ccc(-c2nc3ccccc3n2Cc2ccccc2)cc1 | 0.97 | 3 | 1.2 | -196 | 3* | -17
COc1cccc(-c2cnc(NCc3cc(Cl)ccc3O)n2C)c1 | 0.96 | 4 | 0.79 | -117 | 2.2* | 21
Fc1ccccc1CNC(=S)Nc1cccc(C(F)(F)F)c1 | 2.7* | -167 | 0.78 | 11 | 0.9 | 22
COC(=O)C(N)Cc1ccc(O)c(O)c1 (centres undefined) | 0.76 | 24 | 0.79 | 17 | 0.8 | 21
Cc1ccc2c(c1)C1NC(=S)NC(C)(O2)C1C(=O)Nc1ccc(Cl)cc1 (centres undefined) | 2* | -102 | 0.97 | 1 | 1 | 3
O=C(CSc1nnc(COc2ccccc2Cl)o1)Nc1ccccc1 | 0.87 | 13 | 1 | x | x | 0
S=C(Nc1ccc(N2CCOCC2)cc1)Nc1ccc2nc(-c3ccco3)c(-c3ccco3)nc2c1 | 0.55 | 45* | 0.88 | 23 | 0.8 | 12
Cc1cccc(N(CC(N)=O)C2SC(=O)N(c3ccccc3)C2=O)c1 (centres undefined) | 0.82 | 18 | 1 | -4 | 1 | -3
